Source: publication PMC6904836 (International Journal for Parasitology: Drugs and Drug …, 2019)
“And” between values parts separate entries of the source, which are not always exact repeats. Identical values can stand only once.

Key:
[1] = system: L. major (MHOM/IL/SU73/WR779); experiment: Luciferase amastigote macrophage assay in RAW 264.7; type: cell-based; conditions: Leishmania major, RAW264.7, 96 h, read-out: EC50 L. major
Procedure, shortened: (§1)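 RAW 264.7 macrophages (10,000/well) were incubated 24 h at 37 °C/5% CO2, then infected with luciferase-transfected promastigotes in DMEM + 10% HiFBS. Promastigotes were maintained in Schneider's + 20% HiFBS at 22 °C. Compounds (DMSO stock 11.5 mM) ran from 10 μg/ml in 1:2 dilutions, 0.2% DMSO final, for 96 h at 37 °C. D-luciferin was added at 150 μg/mL final for 30 min before the luminescence read. Amphotericin B control was run in octuplicate.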

[2] = system: L. tropica (MHOM/SU/74/K-27 WR-2995); experiment: Luciferase amastigote macrophage assay in RAW 264.7; type: cell-based; conditions: Leishmania tropica, RAW264.7, 96 h, read-out: EC50 L. tropica
[3] = system: L. guyanensis (MHOM/GY/06/PAB-3985-WR-2853/A Chan); experiment: Luciferase amastigote macrophage assay in RAW 264.7; type: cell-based; conditions: Leishmania guyanensis, RAW264.7, 96 h, read-out: EC50 L. guyanensis
Procedure, shortened: as §1

[4] = system: L. major (NIH173 (MHOM/IR/-/173)); experiment: Lesion cure model, BALB/c mice infected with luciferase-expressing L. major; type: in vivo; conditions: BID; for bioluminescence signal (parasite load) at the infection site: vs vehicle control
[5] = pH7.4; ref DNDi unpublished data; cited from earlier work
[6] = system: L. major (MHOM/SA/85/JISH118); experiment: L. major - BALB/c mouse model of CL; type: in vivo, BALB/c mice; conditions: for % reduction Lesion size / % reduction Parasite load: n = 5
in vitro = conditions: human
[7] = study 1, 50 mg/kg PO, 5 days, day 11 post end of treatment
[8] = study 2, 50 mg/kg PO, 10 days, day 11 post end of treatment
[9] = study 2, 50 mg/kg PO, 10 days, day 80
[10] = 50 mg/kg/day, compared to the untreated control

C[C@@H]1[C@H](O)[C@@H](C)/C=C/C=C/C=C/C=C/C=C/C=C/C=C/[C@H](O[C@@H]2O[C@H](C)[C@@H](O)[C@H](N)[C@@H]2O)C[C@@H]2O[C@](O)(C[C@@H](O)C[C@@H](O)[C@H](O)CC[C@@H](O)C[C@@H](O)CC(=O)O[C@H]1C)C[C@H](O)[C@H]2C(=O)O [Amphotericin B, amphotericin B deoxycholate, reference compound]
EC50 [1]: 30 nM
EC50 [2]: 10 nM
EC50 [3]: 30 nM

O=[N+]([O-])c1cn2c(n1)O[C@@H](COc1ccc(-c3ccc(F)cc3)nc1)CC2 [DNDI-0690]
EC50 [1]: 340 nM
lesion size reduction vs respective vehicle control ([4]; study 1, 25 mg/kg PO, 10 days, day 11 post end of treatment): 89.8%
bioluminescence signal (parasite load) at the infection site ([4]; study 1, 25 mg/kg PO, 10 days): significantly reduce
EC50 [3]: 850 nM

Cc1c(C(=O)Nc2ccc3c(c2)B(O)OC3)nnn1-c1ccccn1 [DNDI-6148]
distribution coefficient (log D), DNDi data [5]: 1.92
EC50 [1]: 70 nM
lesion size reduction vs respective vehicle control [4, 7]: 93.2%
mice clear of any detectable infection [4, 7]: 1/5
bioluminescence signal (parasite load) at the infection site ([4]; study 1, 50 mg/kg PO, 5 days): significantly reduce
mice cured (no visible lesion), no detectable parasite load by bioluminescence [4, 8]: 3/6
overall lesion size reduction compared to the average VC lesion size [4, 8]: 99.3%
mice cured, no detectable parasite load ([4]; study 2, 50 mg/kg PO, 10 days, day 18 post end of treatment): 6/6
mice that had developed papules ([4]; study 2, 50 mg/kg PO, 10 days, day 61 post end of treatment): 0/5
mice that had developed papules ([4]; study 2, 50 mg/kg PO, 10 days, day 74 post end of treatment): 1/5
average lesion size [4, 9]: 1.98 mm^2
mice that had developed lesions [4, 9]: 1/5
EC50 [2]: 240 nM
lesion size reduction [6, 10]: no visible nodule
reduction of the parasite load as measured by qPCR [6, 10]: ~2 log-fold
% reduction Lesion size ([6]; Oral, 12.5 mg/kg, BID, 10 days): 66.7%
% reduction Parasite load ([6]; Oral, 12.5 mg/kg, BID, 10 days, qPCR day 11): 92.35%
% reduction Lesion size ([6]; Oral, 25 mg/kg, BID, 10 days): 85.4%
% reduction Parasite load ([6]; Oral, 25 mg/kg, BID, 10 days, qPCR day 11): 98.49%
% reduction Lesion size ([6]; Oral, 50 mg/kg, BID, 5 days): 43.2%
% reduction Parasite load ([6]; Oral, 50 mg/kg, BID, 5 days, qPCR): 100.00%
% reduction Lesion size ([6]; Oral, 50 mg/kg, BID, 10 days): 100.0% and 75.7% and 91.9%
% reduction Parasite load ([6]; Oral, 50 mg/kg, BID, 10 days, qPCR day 11, 50 mg/kg): 99.56% and 100.00% and 98.41%
% reduction Lesion size ([6]; Oral, 50 mg/kg, QD, 10 days): 100.0%
% reduction Parasite load ([6]; Oral, 50 mg/kg, QD, 10 days, qPCR day 11): 97.73%
% reduction Parasite load ([6]; Topical, Sat sol in PG-EtOH (1:1), 50 μl BID, 10 days, qPCR day 11): 71.49% and 99.68%
EC50 (in vitro): 181 µM
EC50 [3]: 50 nM

O=[N+]([O-])c1cn2c(n1)OC[C@H](Oc1ccc(OC(F)(F)F)cc1)C2 [DNDI-8219, (6 R)-2-Nitro-6-[4-(trifluoromethoxy)phenoxy]-6,7-dihydro-5 H-imidazo[2,1-b][1,3]oxazine]
EC50 [1]: 30 nM
EC50 [2]: 1200 nM
EC50 (in vitro): > 200 µM
EC50 [3]: 380 nM
